Paper PMC2740399 (American Journal of Physiology - Cell Physiology, 2009)

What was measured:
HA-tagged XGnRHR [1] = assay: Trafficking, anti-HA loading with agonist present; type: cell-based, Xenopus laevis; conditions: HeLa; 10^−7 M GnRH II with anti-HA, 0–60 min, 37°C
HA-tagged XGnRHR [2] = assay: Cell surface expression of HA-XGnRHR; type: cell-based, Xenopus laevis; conditions: HeLa
[3] = target: T1, HA-tagged h.XGnRHR (hGnRHR with added XGnRHR COOH tail) (Homo sapiens, UniProt P30968); assay: Cell surface expression / PCSE of HA-h.XGnRHR after 18 h ligand exposure; type: cell-based, human/Xenopus laevis; conditions: HeLa
T1 sequence (P30968 1-328): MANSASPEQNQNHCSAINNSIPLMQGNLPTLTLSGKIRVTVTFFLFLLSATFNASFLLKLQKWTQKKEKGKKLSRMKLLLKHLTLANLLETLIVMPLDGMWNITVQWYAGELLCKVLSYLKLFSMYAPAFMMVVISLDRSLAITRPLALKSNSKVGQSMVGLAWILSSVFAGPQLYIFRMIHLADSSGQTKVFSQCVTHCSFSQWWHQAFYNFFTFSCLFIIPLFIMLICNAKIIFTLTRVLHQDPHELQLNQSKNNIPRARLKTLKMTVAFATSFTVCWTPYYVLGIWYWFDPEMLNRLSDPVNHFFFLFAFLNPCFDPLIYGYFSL

A261K.h.XGnRHR = assay: Cell surface expression of A261K.h.XGnRHR; type: cell-based, human/Xenopus laevis; conditions: HeLa; 18 h, 10^−7 M IN3
HA-tagged h.XGnRHR [4] = assay: Internalization of anti-HA preloaded receptor; type: cell-based, human/Xenopus laevis; conditions: HeLa, 60 min, 37°C; for block of GnRH-stimulated internalization: antagonist 10^−7 M with GnRH 10^−9 M
HA-tagged hGnRHR [5] = target: T2, HA-tagged hGnRHR (Homo sapiens, UniProt P30968); assay: Whole cell expression of HA-hGnRHR; type: cell-based; conditions: HeLa; 18 h, 10^−7 M; not shown
T2 sequence (P30968 1-328): T1 sequence (P30968 1-328)

wild-type GnRHR = conditions: cited from earlier work
HA-tagged hGnRHR [6] = target: T2, HA-tagged hGnRHR; assay: Cell surface expression / PCSE of HA-hGnRHR after 18 h ligand exposure; type: cell-based; conditions: HeLa
HA-tagged h.XGnRHR [7] = assay: Whole cell expression of HA-h.XGnRHR; type: cell-based, human/Xenopus laevis; conditions: HeLa; 18 h, 10^−7 M; not shown
HA-tagged mGnRHR [8] = target: T3, HA-tagged mGnRHR (Mus musculus, UniProt Q01776); assay: Internalization of anti-HA preloaded receptor; type: cell-based; conditions: HeLa, 60 min, 37°C; for block of GnRH-stimulated internalization: antagonist 10^−7 M with GnRH 10^−9 M
T3 sequence (Q01776 1-327): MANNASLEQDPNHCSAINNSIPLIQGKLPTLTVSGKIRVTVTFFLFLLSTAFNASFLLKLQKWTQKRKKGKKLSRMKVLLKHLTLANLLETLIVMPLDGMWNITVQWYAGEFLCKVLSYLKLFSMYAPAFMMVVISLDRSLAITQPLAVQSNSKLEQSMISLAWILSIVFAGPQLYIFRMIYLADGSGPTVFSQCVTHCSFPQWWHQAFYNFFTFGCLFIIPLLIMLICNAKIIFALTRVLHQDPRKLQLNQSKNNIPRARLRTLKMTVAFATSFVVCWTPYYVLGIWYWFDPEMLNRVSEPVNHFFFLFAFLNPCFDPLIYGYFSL

[9] = test system: GnRHR point mutants that cause hypogonadotropic hypogonadism; conditions: cited from earlier work
A261K.hGnRHR = assay: Cell surface expression of A261K.hGnRHR; type: cell-based, human; conditions: HeLa; 18 h, 10^−7 M IN3
HA-A261K-h.XGnRHR = assay: Trafficking, anti-HA loading with agonist present; type: cell-based, human/Xenopus laevis; conditions: HeLa; 10^−7 M GnRH with anti-HA, 0–60 min, 37°C
HA-tagged mGnRHR [10] = target: T3, HA-tagged mGnRHR; assay: Cell surface expression of HA-mGnRHR; type: cell-based; conditions: HeLa, 10^−7 M GnRH, 37°C
HA-A261K h.XGnRHR = assay: Internalization of anti-HA preloaded receptor; type: cell-based, human/Xenopus laevis; conditions: HeLa, 60 min, 37°C
In short: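 HeLa cells transduced day after plating with adenovirus (1–3 pfu/nl, 6 h) carrying exofacially HA-tagged, G protein-uncoupled receptor; assayed next day. Surface receptors prelabelled 60 min with mouse anti-HA (1:200) in DMEM/2% BSA at ~21°C, washed, then treated at 37°C. Cells were fixed, permeabilized, given Alexa 488 secondary plus DAPI, and stained inclusions quantified by automated ×10 imaging. Data are 3–4 wells.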

HA-tagged h.XGnRHR [11] = assay: Trafficking, anti-HA loading with agonist present; type: cell-based, human/Xenopus laevis; conditions: HeLa; 10^−7 M GnRH with anti-HA, 0–60 min, 37°C
[12] = 10^−7 M IN3, fluorescence immunohistochemistry, automated imaging

## (His^5, Trp^7, Tyr^8)GnRH [GnRH II]
HA-tagged XGnRHR [1]
  inclusion count (effect of agonist): increased
HA-tagged XGnRHR [2]; 10^−7 M GnRH II, 37°C
  time to maximal effect on cell surface expression: 120 min
  time to significant reduction in cell surface expression: 10 min
HA-tagged XGnRHR [2]; 10^−7 M GnRH II, 37°C, data with and without IN3 pretreatment pooled
  reduction in cell surface expression: rapid reduction

## Cc1cc(C)cc(-c2[nH]c3ccc(C(C)(C)C(=O)N4CC5CCC4CC5)cc3c2[C@H](C)CNCCc2ccncc2)c1 [IN3, (2S)-2-[5-[2-(2-azabicyclo[2.2.2]oct-2-yl)-1,1-dimethy-2-oxoethyl]-2-(3,5-dimethylphenyl)-1H-indol-3-yl]-N-(2-pyridin-4-ylethyl)propan-1-amine]
[3]; [12]
  cell surface expression (effect of ligand): greatly increased
[3]; 10^−7 M, increased from 6.3% (control), n = 3 experiments
  PCSE (proportional cell surface expression): 17.6%
A261K.h.XGnRHR
  effect of IN3 on cell surface expression: pronounced increase
HA-tagged h.XGnRHR [4]
  block of GnRH-stimulated internalization: blocked
HA-tagged hGnRHR [5]
  whole cell expression (effect of ligand): no measurable effect
wild-type GnRHR
  signaling via wild-type GnRHR: increases signaling
HA-tagged hGnRHR [6]; [12]
  cell surface expression (effect of ligand): greatly increased
HA-tagged hGnRHR [6]; 10^−7 M, increased from 1.6% (control), n = 3 experiments
  PCSE (proportional cell surface expression): 11%
HA-tagged hGnRHR [6]; 10^−7 M, vs control, 'almost 7-fold'
  PCSE increase: ~7 fold
HA-tagged h.XGnRHR [7]
  whole cell expression (effect of ligand): no measurable effect
HA-tagged mGnRHR [8]
  block of GnRH-stimulated internalization: blocked
[9]
  rescue of signaling: “rescues” signaling via most of these mutants
A261K.hGnRHR
  effect of IN3 on cell surface expression: pronounced increase
HA-tagged XGnRHR [2]; 18 h preincubation, 10^−7 M IN3, not shown
  cell surface expression after preincubation (effect of IN3): did not alter expression

## cetrorelix
HA-tagged h.XGnRHR [4]
  block of GnRH-stimulated internalization: blocked
HA-tagged h.XGnRHR [4]; cetrorelix 10^−7 M
  internalization (effect of peptide antagonist alone): not increased by a peptide antagonist
HA-tagged mGnRHR [8]
  block of GnRH-stimulated internalization: blocked
HA-tagged mGnRHR [8]; cetrorelix 10^−7 M
  internalization (effect of peptide antagonist alone): not increased by a peptide antagonist

## gonadotropin-releasing hormone [GnRH]
HA-tagged h.XGnRHR [4]; 10^−9 M GnRH
  internalization (effect of 10^−9 M GnRH): increased
HA-tagged mGnRHR [8]; 10^−9 M GnRH
  internalization (effect of 10^−9 M GnRH): increased
HA-A261K-h.XGnRHR
  receptor distribution (effect of GnRH): no measurable effect
HA-tagged mGnRHR [10]; after 18 h 10^−7 M IN3
  reduction in cell surface expression, IN3-pretreated cells: pronounced reduction
HA-tagged mGnRHR [10]; no IN3 pretreatment
  reduction in cell surface expression: reduced expression
HA-A261K h.XGnRHR
  internalization (effect of 10^−9 M GnRH): did not increase internalization
HA-tagged h.XGnRHR [11]
  inclusion count (effect of agonist): increased
